F508del corr = F508del CFTR correction, initial screen, CFBE line, single point; CFBE cells, YFP halide quenching; stimulated with forskolin plus potentiator P3; % fluorescence drop versus neutral controls; activity (quench increase), % at 7.58 µM; 0.36% of 350,000 active; AID 720511, 2013;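 active = mean added fluorescence quench of at least 8% versus neutral control, with both replicates also reaching 8%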;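 also: cells transiently co-express mutant CFTR-F508del with the halide-sensitive YFP; corrector assay measuring rescue of mutant channel to the surface after 24 h compound exposure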
HIV Env fusion = inhibitors of HIV-1 Env-driven cell-cell fusion, primary screen, HeLa-JRFL effector, CEM21 target cells, luciferase; 1.1% of 360,000 active; inhibition, % at 12.3 µM; AID 651610, 2012;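 active = mean replicate inhibition score of at least 50 and every replicate individually at or above 50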;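 also: 0% = plate neutral controls and 100% = maraviroc near 300 nM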
GSIS activator = GLuc luminescence reporter in INS-1E cells, primary screen for activators of glucose-dependent secretion of insulin | INS-1E GLuc reporter insulin secretion, 2-3 h | 0.61% of 370,000 active | AID 743287, 2014 | activation, % at 16.6 µM;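 active = lowest replicate activation of at least 40%, so every replicate reaches that level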;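 also: 0% = median of neutral control wells and 100% = median of IBMX positive control wells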
Cneo AK release = Cryptococcus neoformans cell lysis inducers, primary screen, AK release luminescence, single concentration. 0.2% of 360,000 active. AID 651654, 2012. C. neoformans lysis, adenylate kinase release luminescence, 4 h; normalised: neutral wells 0, clomiphene wells 100. lysis activity, % at 15 µM;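 active = mean lysis activity across replicates of at least 80%, whatever share of replicates individually reach that level; inactive = mean lysis activity below 80%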
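Test system: log-phase Cryptococcus neoformans yeast cells. Input: 5 × 10^6 yeast cells/mL. Medium: fresh YPD growth medium. Doses: single dose. Incubation: static 4 h at 37 °C with compound, 1 h detection. Measured by: luminescent adenylate kinase detection reagent. Read-out: signal increase indicating cell lysis. Benchmarks: Clomiphene.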
miR-122 sensor = miR-122 Renilla sensor signal increase in Huh7, primary screen, miR-122 inhibitor project, cell-based, single point, plate reader; Huh7 miR-122 Renilla luciferase sensor, 48 h; neutral wells = 0, positive control = 100; activation (reporter increase), % at 12.5 µM; 0.3% of 340,000 active;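 active = mean replicate activation score at least 90 and every replicate individually at or above 90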;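 also: higher luciferase means less miR-122 activity so hits act as miR-122 inhibitors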
rRNA inh HTS = reduced GFP signal of wild-type E. coli, primary screen, bacterial rRNA inhibitor project, GFP/RFP fluorescence, OD600, single point. E. coli WT GFP vs humanized-ribosome RFP mutants, 24 h; hits give low values; DMSO median 0, no signal -100. GFP signal change (wild-type ribosome), % (test concentration not listed). 1.6% of 350,000 active;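 active = significant combined selectivity score with lowered wild-type GFP, culture density cut under 30%, mutant RFP and density less affected; inactive = any of these conditions unmet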
Starred values were filed as active, the others as inactive; x = no result given; [ ] = remark or other dose. A selection: hits, their analogues and other compounds. The true share with any hit is near 3.1%.

SMILES	F508del corr	HIV Env fusion	GSIS activator	Cneo AK release	miR-122 sensor	rRNA inh HTS
Cc1ccc(S(=O)(=O)N(C)C[C@@H]2Oc3ccc(NC(=O)Cn4cnnn4)cc3CC(=O)N([C@H](C)CO)C[C@@H]2C)cc1	-1	89*[16.7 µM]	1	0	-10[16.7 µM]	0
COc1ccc(NC(=O)CSCC(=O)Nc2ccc(C)c(S(=O)(=O)N3CCCCCC3)c2)cc1	-1	16	0	0	6	-35*
COC(=O)NNC(=O)c1ccc(Cl)cc1Cl	x	11	x	x	x	x
CC1C(=O)N(Cc2ccc([N+](=O)[O-])cc2)c2ccccc2N1C(=O)c1c(F)cccc1F (centres undefined)	0	78*	28	10	4	-6
O=c1c(Cc2ccccc2)c(O)c2cccc3c4c(n1c23)CCCC4	-2	3	-7	1	0	-19*
CC(C)n1c(SCC(=O)Nc2nc3c(s2)CCCC3)nc2c1c(=O)n(C)c(=O)n2C	x	87*	x	2	0	x
CC(=O)c1cccc(-c2ccnc3c2CC(C(=O)NCc2ccco2)O3)c1 (centres undefined)	13*	-6	-4	2	16	-2
Cc1cc(C(=O)N2CC=C(c3ccccc3)CC2)c2ccccc2n1	9.9*	-29	4	x	38	-2
N#Cc1nc(COc2ccc(Cl)cc2)oc1N1CCCCCC1	x	38	x	-1	-4	x
C[C@@]12C(=O)N(Cc3ccc(Cl)cc3)CC(=O)N1[C@H]1c3ccccc3OC[C@@H]1[C@@H]2c1ccccc1	-1	29	-11	6	-2	1
Cc1ccc(Nc2nc(=O)c3cccnc3s2)c(Br)c1	4	4	x	2	9	-22*
COc1cccc(S(=O)(=O)Nc2ccc3c(c2)[C@H]2C[C@H](CC(=O)NCc4cccc(F)c4)O[C@H](CO)[C@H]2O3)c1	1	44[16.7 µM]	-21	-1	5[16.7 µM]	-1
C[C@@H]1CN([C@H](C)CO)C(=O)c2cc(NS(C)(=O)=O)ccc2O[C@@H](C)CCCCO[C@H]1CN(C)C(=O)Nc1ccc2c(c1)OCO2	1	15[16.7 µM]	4	5	-4[16.7 µM]	0
CN(C)S(=O)(=O)c1cccc(NC(=O)COC(=O)/C=C/c2ccc3c(c2)OCO3)c1	3	-3	-4	-1	-8	-27*
Cc1ccc(S(=O)(=O)N[C@H]2C=C[C@H](CC(=O)N3CCC(Cc4ccccc4)CC3)O[C@@H]2CO)cc1	0	31[16.7 µM]	-27	-2	-16[16.7 µM]	-16
O=C1CSc2ccc(S(=O)(=O)NCc3ccc(Cl)cc3)cc2N1	-2	-6	17	x	x	-30*
CCCNC(=O)Nc1ccc2c(c1)C(=O)N(C)C[C@H](OC)[C@@H](C)CN(C(=O)CC)[C@@H](C)CO2	-4	-6[16.7 µM]	15	99*	-3[16.7 µM]	4
CC(C)(C)c1ccc(C(=O)Nc2ccc(CC(=O)O)cc2)o1	x	85*	19	-2	x	x
O=C(C[C@@H]1CC[C@H](NC(=O)c2ccccn2)[C@H](CO)O1)NCc1cccc(F)c1	-3	-1[16.7 µM]	14	-8	x	4
C[C@@H]1CN([C@H](C)CO)C(=O)Cc2cc(N(C)C)ccc2O[C@H]1CN(C)Cc1ccc(-c2ccccc2)cc1	1	x	-14	0	0[16.7 µM]	-22
O=S(=O)(NC1CCCC1)c1ccc(S(=O)(=O)N(Cc2cccs2)CC2CCCO2)cc1 (centres undefined)	0	x	-16	1	52	-30*
Cc1ccc2c(CN3CCN(S(=O)(=O)c4ccc(Cl)cc4)CC3)cc(=O)oc2c1C	19*	33	24	3	5	13
O=c1c2cccc3c2c(nn1CN1CCOCC1)-c1ccccc1-3	x	x	x	1	-8	x
CN1C(C(=O)Nc2ccc(OC(F)(F)F)cc2)=CC(c2cccs2)=NS1(=O)=O	-2	18	-22	4	0	-29
CC(=O)[C@]12O[C@@]3(COC[C@H](c4ccccc4)N3C1=O)[C@H]1C(=O)N(c3ccccc3)C(=O)[C@H]12	-1	-3[16.7 µM]	x	-2	x	x
Cc1ccc(C2c3c(-c4ccccc4)n[nH]c3C(=O)N2c2ccccc2)cc1 (centres undefined)	1	2	-4	x	x	-23
O=C(NC(=S)Nc1ccc2ncccc2c1)c1ccccc1	2	-28	12	-2	5	-21*
CC1=C(C(=O)OC2CCCCCCC2)C(c2cccc(O)c2)NC(=O)N1 (centres undefined)	-1	x	-15	x	x	-33*
